From PubChem
Most compounds without a hit are left out; they make up all but 2.2% or so of the library.
C8 TRAIL sens: caspase-8 TRAIL sensitization | 360,000 tested, 1% active | AID 624354 | NB7+C8 cells + TRAIL, ATPlite viability luminescence | inhibition (viability loss, TRAIL sensitization), % at 10 µM;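 active = compounds causing at least 50% loss of cell viability in the single-dose screen, relative to plate controls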
FLuc act counter: firefly luciferase counter-screen for stimulation assays. P08659. ATPlite luciferase biochemical, luminescence, 10 min; 0 = ATP-free wells, 1 = DMSO control. activation factor at 10 µM. 200,000 tested, under 10 active;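 active = luciferase activation factor, scaled between plate controls, of at least 2 with compound at 10 µM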
Target sequence (P08659 whole entry, looked up): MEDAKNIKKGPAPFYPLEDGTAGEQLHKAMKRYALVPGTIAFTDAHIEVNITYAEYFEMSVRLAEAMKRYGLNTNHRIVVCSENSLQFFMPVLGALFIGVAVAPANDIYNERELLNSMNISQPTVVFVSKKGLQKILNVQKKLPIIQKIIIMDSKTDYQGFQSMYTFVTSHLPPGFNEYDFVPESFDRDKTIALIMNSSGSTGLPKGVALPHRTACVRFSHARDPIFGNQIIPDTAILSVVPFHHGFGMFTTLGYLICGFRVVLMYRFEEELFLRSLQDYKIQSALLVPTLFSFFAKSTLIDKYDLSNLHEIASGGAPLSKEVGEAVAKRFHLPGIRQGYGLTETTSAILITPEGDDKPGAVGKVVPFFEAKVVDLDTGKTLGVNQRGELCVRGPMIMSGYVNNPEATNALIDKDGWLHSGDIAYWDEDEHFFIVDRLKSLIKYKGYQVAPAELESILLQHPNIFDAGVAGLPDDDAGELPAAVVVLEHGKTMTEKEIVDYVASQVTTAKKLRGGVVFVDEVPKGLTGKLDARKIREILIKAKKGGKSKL
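Assay system: Luciferase/luciferin reagent mix; Medium: PBS as buffer for the ATP substrate; Dosing: test compounds dosed from 2 mM stocks in 100% DMSO; Times: 10 min, room temperature; Signal: luminescence from luciferase reaction; Read-out: luciferase activation; Controls: No-ATP low control, compound-free enzyme-plus-ATP high control.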
PPC-1+TRAIL kill: compounds killing PPC-1 cancer cells with TRAIL present (potentiator screen, no TRAIL-free arm). cell killing (% activity), % at 4 µM or 5 µM. PPC-1 cells + TRAIL, ATPLite viability luminescence. 220,000 tested, 0.41% active;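 active = cell killing above 50% in the first pass at 4 µM, then a duplicate retest at 5 µM averaging 50% or more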;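 note: plate controls were cells with TRAIL plus DMSO for no effect and medium-only wells lacking cells for full effect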
NF-kB expr up: NF-kB expression increase, human neuronal cells | fold change at 12.5 µM | NF-kB reporter expression; active compounds read high | 190,000 tested, 1.6% active | AID 1239; in the data active = fold change above about 3.3
APP 5'UTR act: activates APP 5'UTR luciferase reporter; AID 1276; SH-SY5Y APP 5'UTR luciferase reporter, luminescence; zero percent = DMSO vehicle wells; 190,000 tested, 1% active; activation, % at 2 µM;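 active = activation above a set limit, based on mean plus 3 SD of controls, cut at about 140% in these data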
FLuc inh counter: Photinus pyralis luciferase inhibition counter-screen. 200,000 tested, 1.5% active. AID 1006. inhibition, % at 10 µM. P08659. ATPLite firefly luciferase biochemical luminescence, 10 min;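 active = inhibition above about 50% when tested at 10 µM, limit read from the data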
Starred values were filed as active, the others as inactive.

For C[C@@H](NC(=O)c1[nH]cnc1C(=O)Nc1cccc(Cl)c1)c1ccccc1 the results were C8 TRAIL sens 21.8.
Screening COC(=O)CSc1nc(-c2cccs2)ccc1C#N returned C8 TRAIL sens 48.7, FLuc act counter 1.1, PPC-1+TRAIL kill 36.7, NF-kB expr up 7.26*, APP 5'UTR act 152.1* and FLuc inh counter -9.3.
For CCOC(=O)C1CCCN(C(=O)/C=C/c2ccccc2[N+](=O)[O-])C1 (stereo unspecified) the results were C8 TRAIL sens 14.7, FLuc act counter 1, PPC-1+TRAIL kill 5.8, NF-kB expr up 0.82, APP 5'UTR act -19.4 and FLuc inh counter -4.0.
For O=C1C=C(Nc2ccccc2O)c2ccccc2C1=O the results were C8 TRAIL sens 47.9, FLuc act counter 1, PPC-1+TRAIL kill 34.3, NF-kB expr up 0.51, APP 5'UTR act -1.4 and FLuc inh counter 2.9.
For Cc1cnc(NC(=O)c2ccc3c(c2)OCCO3)s1 the results were C8 TRAIL sens 94.4*.
COc1cccc2c1C(=O)c1c(O)c3c(c(O)c1C2=O)C[C@@](O)(C(=O)CO)C[C@@H]3O[C@H]1C[C@H](N)[C@@H](O)[C@H](C)O1 was read as C8 TRAIL sens 57.2*.
`O=C(NCc1cccnc1)C1CC(c2ccccc2Cl)=NO1` (stereo unspecified) gave C8 TRAIL sens -1.1.
For Cc1ccc(C(=O)N/C(=C\c2ccc(-c3ccccc3[N+](=O)[O-])o2)C(=O)NCCCN2CCOCC2)cc1 the results were C8 TRAIL sens 55.6*.
For CCOc1ccccc1-c1cc(C(=O)N/N=C/c2ccc3c(c2)OCO3)c2ccccc2n1 the results were C8 TRAIL sens 9.7, FLuc act counter 1, PPC-1+TRAIL kill 6.6, NF-kB expr up 2.7, APP 5'UTR act -1.1 and FLuc inh counter -3.6.
For Cn1ncc(Cl)c1C(=O)Nc1nc2ccc(Cl)cc2s1 the results were C8 TRAIL sens 27.3, FLuc act counter 0.4, PPC-1+TRAIL kill 21.0, NF-kB expr up 2.41, APP 5'UTR act 98.9 and FLuc inh counter 60.3*.
Screening Cc1ccc(C(=O)NCCc2ccc(F)cc2)s1 returned C8 TRAIL sens 24.2, FLuc act counter 0.6, PPC-1+TRAIL kill 27.4, NF-kB expr up 4.19*, APP 5'UTR act 161.7* and FLuc inh counter 38.4.
Screening Cc1ccc(-c2nnc(CSc3nc4cc5c(cc4cc3C)OCO5)o2)cc1 returned C8 TRAIL sens -6.1, FLuc act counter 1, PPC-1+TRAIL kill -1.5, NF-kB expr up 4.03*, APP 5'UTR act 14.8 and FLuc inh counter -3.8.
`O[C@@H](c1cc(C(F)(F)F)nc2c(C(F)(F)F)cccc12)[C@H]1CCCCN1` gave C8 TRAIL sens 22.4.
For CCc1ccc(C(O)c2ncc(-c3ccc(C)cc3)[nH]2)cc1 (stereo unspecified) the results were C8 TRAIL sens -7.6.
`Cc1ccc(CNC(=O)C(C)OC(=O)c2cccs2)cc1` (stereo unspecified) gave C8 TRAIL sens -0.5, FLuc act counter 1.1, PPC-1+TRAIL kill 17.0, NF-kB expr up 1.06, APP 5'UTR act -10.6 and FLuc inh counter -8.9.
Cc1nc(N2CCOCC2)c2cc(-c3ccccc3)sc2n1 was read as C8 TRAIL sens 6.8, FLuc act counter 0.9, PPC-1+TRAIL kill 7.0, NF-kB expr up 1.11, APP 5'UTR act 4.0 and FLuc inh counter 8.8.
Screening CN(CC(=O)Nc1ccc(F)cc1)C(=O)CN1C(=O)NC(CCc2ccccc2)C1=O (stereo unspecified) returned C8 TRAIL sens -10.7.
For CC[C@@]1(O)C(=O)OCc2c1cc1n(c2=O)Cc2cc3c(CN(C)C)c(O)ccc3nc2-1 the results were C8 TRAIL sens 33.8.
For COCCN(C(=O)C1CCCO1)c1c(N)n(CC(C)C)c(=O)[nH]c1=O (stereo unspecified) the results were C8 TRAIL sens -14.4.
`CCOc1ccc2nc(NC(=O)COC)sc2c1` gave C8 TRAIL sens 8.3, FLuc act counter 0.7, PPC-1+TRAIL kill 26.5, NF-kB expr up 4.91*, APP 5'UTR act 139.7* and FLuc inh counter 30.6.
`Cc1ccc2nc(-c3ccc(NC(=O)Cc4cccs4)cc3)[nH]c2c1` gave C8 TRAIL sens 17.7, FLuc act counter 0.9, PPC-1+TRAIL kill 6.7, NF-kB expr up 2.23, APP 5'UTR act 108.7 and FLuc inh counter 10.9.
COc1ccc(N/N=C(\C#N)C(=N)N2CCCCC2)cc1 was read as C8 TRAIL sens 27.2 and PPC-1+TRAIL kill 16.2.
COc1ccc(C(=O)Nc2ccc3[nH]ccc3c2)cc1 was read as C8 TRAIL sens 92.5*.
For O=C(Nc1cc(Br)ccc1O)c1cc(-c2cccs2)on1 the results were C8 TRAIL sens 3.2.
For C=C(C)C1CC=C(C)/C(=N\NC(=S)Nc2ccc(C)cc2)C1 (stereo unspecified) the results were C8 TRAIL sens -12.7, FLuc act counter 1, PPC-1+TRAIL kill 11.3, NF-kB expr up 1.17, APP 5'UTR act 2.5 and FLuc inh counter -2.6.
`O=C(O)c1ccccc1C(=O)c1ccc(Br)s1` gave C8 TRAIL sens -7.8, FLuc act counter 1, PPC-1+TRAIL kill 4.8, NF-kB expr up 0.86, APP 5'UTR act -14.3 and FLuc inh counter -2.3.
Screening CN(c1ccc(F)cc1)S(=O)(=O)c1ccc2[nH]cc(C(=O)O)c(=O)c2c1 returned C8 TRAIL sens -19.6, FLuc act counter 1, PPC-1+TRAIL kill 61.9*, NF-kB expr up 0.97, APP 5'UTR act 16.5 and FLuc inh counter -3.9.
Screening Cc1ccc(-c2cnc(C(O)c3cccc(Cl)c3)[nH]2)cc1 (stereo unspecified) returned C8 TRAIL sens 28.0.
`CC1(C)CC(=O)C2=C(C1)OC1=C(C(=O)CC(C)(C)C1)C2c1ccc(O)c([N+](=O)[O-])c1` gave C8 TRAIL sens 1.8, FLuc act counter 1.1, PPC-1+TRAIL kill -0.1, NF-kB expr up 1.16, APP 5'UTR act -7.0 and FLuc inh counter -5.0.
`Cc1ccc(C(=O)Nc2ncc(C)s2)s1` gave C8 TRAIL sens 78.1*.
Screening COc1cccc(NC(=O)CSc2nnc(-c3ccc(C)cc3)o2)c1 returned C8 TRAIL sens 13.9, FLuc act counter 1.1, PPC-1+TRAIL kill 57.0*, NF-kB expr up 2.44, APP 5'UTR act 217.3* and FLuc inh counter -5.3.
For CCCC(=O)N(Cc1cc(=O)[nH]c2ccccc12)c1ccc(C)cc1C the results were C8 TRAIL sens -15.7.
For Clc1ccc(-n2ncc3c(N4CCCC4)ncnc32)cc1 the results were C8 TRAIL sens 55.2*, FLuc act counter 0.3, PPC-1+TRAIL kill 48.9, NF-kB expr up 0.74, APP 5'UTR act 160.8* and FLuc inh counter 75.0*.
For COc1ccc(-c2cc(C(=O)N3CCCC3)no2)cc1 the results were C8 TRAIL sens 61.5*.
C[C@H]1[C@H](c2ccccc2)C[C@@H](C(=O)O)C1(C)C was read as C8 TRAIL sens 0.6.
Cc1ccc(/C(N)=N/OC(=O)Oc2ccccc2)cc1 was read as C8 TRAIL sens -5.3, FLuc act counter 1, PPC-1+TRAIL kill 13.0, NF-kB expr up 0.91, APP 5'UTR act 1.7 and FLuc inh counter -2.7.
